Measurements from ChEMBL document CHEMBL4715681, “Targeting miRNA by tunable small molecule binders: peptidic aminosugar mediated interference in miR-21 biogenesis reverts epithelial to mesenchymal transition” (Medchemcomm, 2018).
Converted amounts (≈) assume the structure as drawn. “And” between values parts separate entries of the source, which are not always exact repeats. Identical values can stand only once. The source made the active and inactive calls. No cut-off for these calls is given here.

Legend:
microRNA 21 [1] = test: Displacement of F-neo from premature miRNA21 (unknown origin) at 100 nM by fluorescence assay relative to control; type: nucleic-acid assay
Outline: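 Competition fluorescence: pre-miR21 (12.5 nM, annealed 75→25 °C at 1 °C/min) complexed with 100 nM F-neo in 10 mM phosphate, 25 mM KCl, 0.05 mM EDTA, pH 6.5. Test agent added at 100 nM. Emission read at ex 485/em 525 nm. Percent binding = (I−Ic)×100/(Ineo−Ic), referenced to 100 nM kanamycin; duplicate controls.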

Escherichia coli [2] = test: Antibacterial activity against Escherichia coli ATCC 25922 assessed as reduction in bacterial growth incubated for 15 to 20 hrs by broth microdilution method; type: functional; settings: time 15-20 hrs
Outline: (§1)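 MIC by CLSI broth microdilution on exponential-phase cultures, in triplicate. Compound stocks were made at 10× final in 10% DMSO and added to the bacterial suspension (about 3 x 10⁵ cells/mL in cation-adjusted Mueller-Hinton broth). Final concentrations were 2-fold serial dilutions from 50 μM to 0.78 μM. Plates were incubated humidified at 37°C for 15-20 h, growth was read as absorbance at 595 nm, and % inhibition was averaged from the triplicates.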

microRNA 21 [3] = test: Displacement of F-neo from premature miRNA21 (unknown origin) by fluorescence assay; type: nucleic-acid assay
MCF7 [4] = test: Antiproliferative activity against human MCF7 cells assessed as reduction in Ki67 expression at 5 uM incubated for 48 hrs by fluorescence microscopy; type: functional, cell-based
Outline: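 MCF7 cells seeded on coverslips (8x10⁴ per well) and grown 24 h at 37 °C, 5% CO₂, then treated 48 h at 5 μM; untreated and kanamycin controls. Fixed in 3% paraformaldehyde, permeabilized with 0.2% Triton X-100, blocked with 0.5% BSA. Stained with anti-Ki67 (1:1000, overnight) and Alexa Fluor 488 secondary (1:2000, 2 h). Nuclear speckles imaged.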

Staphylococcus aureus [5] = test: Antibacterial activity against Staphylococcus aureus ATCC 25923 assessed as reduction in bacterial growth at 64 uM incubated for 15 to 20 hrs by broth microdilution method relative to control; type: functional; settings: time 15-20 hrs, read-out: GI
Pseudomonas aeruginosa [6] = test: Antibacterial activity against Pseudomonas aeruginosa ATCC 27853 assessed as reduction in bacterial growth incubated for 15 to 20 hrs by broth microdilution method; type: functional; settings: time 15-20 hrs
Outline: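 CLSI broth microdilution on exponential-phase bacteria, ~3 x 10⁵ cells/mL in cation-adjusted Mueller-Hinton broth. Serial 2-fold dilutions give final 50 to 0.78 μM from 10x stocks in 10% DMSO. Incubated 15-20 h at 37°C, humidified. Growth read at 595 nm; percent inhibition averaged from triplicates to give MIC.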

Staphylococcus aureus [7] = test: Antibacterial activity against methicillin-resistant Staphylococcus aureus ATCC 1960649 assessed as reduction in bacterial growth incubated for 15 to 20 hrs by broth microdilution method; type: functional; settings: time 15-20 hrs; outline: as §1
Staphylococcus aureus [8] = test: Antibacterial activity against Staphylococcus aureus ATCC 25923 assessed as reduction in bacterial growth incubated for 15 to 20 hrs by broth microdilution method; type: functional; settings: time 15-20 hrs; outline: as §1
Escherichia coli [9] = test: Antibacterial activity against Escherichia coli ATCC 25922 assessed as reduction in bacterial growth at 64 uM incubated for 15 to 20 hrs by broth microdilution method relative to control; type: functional; settings: time 15-20 hrs, read-out: GI
Staphylococcus aureus [10] = test: Antibacterial activity against methicillin-resistant Staphylococcus aureus ATCC 1960649 assessed as reduction in bacterial growth at 64 uM incubated for 15 to 20 hrs by broth microdilution method relative to control; type: functional; settings: time 15-20 hrs; for inhibition of growth at 64 µM: read-out: GI
Pseudomonas aeruginosa [11] = test: Antibacterial activity against Pseudomonas aeruginosa ATCC 27853 assessed as reduction in bacterial growth at 64 uM incubated for 15 to 20 hrs by broth microdilution method relative to control; type: functional; settings: time 15-20 hrs, read-out: GI
Pseudomonas aeruginosa [12] = test: Antibacterial activity against Pseudomonas aeruginosa ATCC 27853 assessed as reduction in bacterial growth at 12.5 uM incubated for 15 to 20 hrs by broth microdilution method relative to control; settings: time 15-20 hrs
Staphylococcus aureus [13] = test: Antibacterial activity against Staphylococcus aureus ATCC 25923 assessed as reduction in bacterial growth at 12.5 uM incubated for 15 to 20 hrs by broth microdilution method relative to control; settings: time 15-20 hrs
MCF7 [14] = test: Inhibition of epithelial-mesenchymal transition in human MCF7 cells increase in E-cadherin expression at 5 uM incubated for 48 hrs by inverted fluorescence microscopy
microRNA 21 [15] = test: Inhibition of premature miRNA-21 (unknown origin) transfected in human MCF7 cells assessed as increase in PTEN expression at 5 uM incubated for 48 hrs by Western blot analysis; type: cell-based
Outline: (§2)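 MCF7 cells seeded at 4x10⁴/well, treated 24 h later at 5 μM for 48 h. Controls: antisense LNA transfected at 50 nM, kanamycin forms, streptomycin, untreated. Lysates (40 µg protein) run on SDS-PAGE and blotted to PVDF. Probed with PDCD4 or PTEN (1:1000) plus GAPDH (1:2000) antibodies overnight at 4 °C, then HRP secondary and ECL; bands quantified as fold change versus controls.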

Escherichia coli [16] = test: Antibacterial activity against Escherichia coli ATCC 25922 assessed as reduction in bacterial growth at 12.5 uM incubated for 15 to 20 hrs by broth microdilution method relative to control; settings: time 15-20 hrs
MCF7 [17] = test: Antimigratory activity in human MCF7 cells assessed as […] at 5 uM incubated for 48 hrs by imaging analysis relative to control; type: functional
Outline: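 MCF-7 cells seeded densely and grown to confluence, then scratched with a pipette tip and washed with PBS. Treated at 5μM alongside an untreated well. Wound images quantified in ImageJ; three biological replicates, error bars ± S.D.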

[18] = Cytotoxicity against human MCF7 cells assessed as reduction cell viability at 2.5 to 5 uM incubated for 24 hrs by MTT assay; type: cell-based; settings: dose 2.5-5 µM, read-out: INH
Outline: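 MTT assay in MCF7 cells seeded at 8000/well and treated 24 h after seeding at 0, 2.5, 5, 7.5 and 10 μM, in triplicate. After 24 h exposure, MTT (0.5 mg/ml) added for 4 h at 37 °C. Crystals dissolved in DMSO and absorbance read at 570 nm to give percent viable cells.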

microRNA 21 [19] = test: Inhibition of premature miRNA-21 (unknown origin) transfected in human MCF7 cells assessed as increase in PDCD4 expression at 5 uM incubated for 48 hrs by Western blot analysis; type: cell-based; outline: as §2
microRNA 21 [20] = test: Binding affinity to pre-miRNA21 (unknown origin) by […]; type: nucleic-acid assay
Outline: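 Bio-layer interferometry (Octet RED96) with immobilized pre-miR21. Analytes run at 8-128 nM in 10 mM HEPES, 50 mM NaCl, 0.05% Tween20. Association 5 min, dissociation 10 min; regeneration in 50 mM NaOH, 1 M NaCl. KD derived from the binding curves.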

microRNA 21 [21] = test: Inhibition of premature miRNA-21 (unknown origin) transfected in human MCF7 cells assessed as reduction of maturation of pre-miRNA21 at 5 uM incubated for 48 hrs by qPCR analysis; type: cell-based
Outline: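 MCF7 cells treated 48 h at 5 μM, as for the Western blots. Total RNA extracted with TRIzol and DNase-treated; 400-500 ng polyadenylated and reverse-transcribed with oligo(dT) adaptor. SYBR qPCR run in triplicate for mature miR21, normalized to U6 snRNA, fold change by 2^-ΔΔCt.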

Structure (SMILES)	inhibition (microRNA 21 [1])	inhibition of growth at 64 µM (Staphylococcus aureus [5]) [%]	inhibition of growth at 64 µM (Escherichia coli [9]) [%]	inhibition of growth at 64 µM (Staphylococcus aureus [10]) [%]	growth inhibition (GI) (Pseudomonas aeruginosa [12])	growth inhibition (GI) (Staphylococcus aureus [13])	growth inhibition (GI) (Escherichia coli [16])	inhibition (microRNA 21 [19])	inhibition (microRNA 21 [21])	further results
CN[C@@H]1[C@H](O[C@H]2[C@H](O[C@H]3[C@H](O)[C@@H](O)[C@H](N=C(N)N)[C@@H](O)[C@@H]3N=C(N)N)O[C@@H](C)[C@]2(O)C=O)O[C@@H](CO)[C@H](O)[C@H]1O	107%	–	–	–	–	–	–	–	–	–
NC[C@H]1O[C@H](O[C@H]2[C@H](O)[C@@H](O[C@H]3O[C@H](CO)[C@@H](O)[C@H](N)[C@H]3O)[C@H](N)C[C@@H]2N)[C@H](O)[C@@H](O)[C@@H]1O [KANAMYCIN]	107% and 100%	100	100	41	–	–	–	–	–	MIC (Escherichia coli [2]): 4 µM (≈ 1.94 µg/mL); IC50 (microRNA 21 [3]): 1.1 µM; inhibition (MCF7 [4]): inactive; MIC (Pseudomonas aeruginosa [6]): > 256 µM; MIC (Staphylococcus aureus [7]): > 256 µM; MIC (Staphylococcus aureus [8]): 4 µM (≈ 1.94 µg/mL); inhibition of growth at 64 µM (Pseudomonas aeruginosa [11]): 11%
N=C(N)NCCC[C@H](NC(=O)CCC(=O)NC[C@H]1O[C@H](O[C@@H]2[C@@H](O)[C@H](O[C@H]3O[C@H](CN)[C@@H](O)[C@H](O)[C@H]3O)[C@@H](N)C[C@H]2N)[C@H](O)[C@@H](N)[C@@H]1O)C(=O)N[C@@H](CS)C(N)=O	–	20	13	25	inactive	–	–	–	–	–
NC[C@H]1O[C@H](O[C@H]2[C@H](O)[C@@H](O[C@H]3O[C@H](CNC(=O)CCC(=O)N[C@@H](Cc4ccccc4)C(=O)N[C@@H](CS)C(N)=O)[C@@H](O)[C@H](N)[C@H]3O)[C@H](N)C[C@@H]2N)[C@H](O)[C@@H](O)[C@@H]1O	140%	–	–	22	inactive	inactive	inactive	Active	Active	inhibition (MCF7 [14]): Active; inhibition (microRNA 21 [15]): Active; Activity (MCF7 [17]): >50%; cytotoxicity at 24 h, up to 5 µM [18]: 2%; Kd (microRNA 21 [20]): 0.0436 µM
NC[C@H]1O[C@H](O[C@H]2[C@H](O)[C@@H](O[C@H]3O[C@H](CNC(=O)CCC(=O)N[C@@H](Cc4ccc(O)cc4)C(=O)N[C@@H](CS)C(N)=O)[C@@H](O)[C@H](N)[C@H]3O)[C@H](N)C[C@@H]2N)[C@H](O)[C@@H](O)[C@@H]1O	133%	34	–	38	inactive	–	inactive	–	–	inhibition (MCF7 [4]): Active
C[C@@H](O)[C@H](NC(=O)[C@H](CCCNC(=N)N)NC(=O)CCC(=O)NC[C@H]1O[C@H](O[C@@H]2[C@@H](O)[C@H](O[C@H]3O[C@H](CN)[C@@H](O)[C@H](O)[C@H]3O)[C@@H](N)C[C@H]2N)[C@H](O)[C@@H](N)[C@@H]1O)C(N)=O	131%	–	–	–	inactive	inactive	inactive	–	–	growth inhibition (GI) (Staphylococcus aureus [10]): inactive
N=C(N)NCCC[C@H](NC(=O)[C@H](CCCNC(=N)N)NC(=O)CCC(=O)NC[C@H]1O[C@H](O[C@@H]2[C@@H](O)[C@H](O[C@H]3O[C@H](CN)[C@@H](O)[C@H](O)[C@H]3O)[C@@H](N)C[C@H]2N)[C@H](O)[C@@H](N)[C@@H]1O)C(N)=O	137%	29	25	30	–	–	–	Active	Active	Activity (microRNA 21 [20]; dose 16.0 nM): Active; inhibition of growth at 64 µM (Pseudomonas aeruginosa [11]): 11%
NC[C@H]1O[C@H](O[C@H]2[C@H](O)[C@@H](O[C@H]3O[C@H](CNC(=O)CCC(=O)N[C@@H](Cc4ccc(O)cc4)C(=O)N[C@@H](CC(=O)O)C(N)=O)[C@@H](O)[C@H](N)[C@H]3O)[C@H](N)C[C@@H]2N)[C@H](O)[C@@H](O)[C@@H]1O	5%	–	–	–	inactive	inactive	inactive	Active	Active	growth inhibition (GI) (Staphylococcus aureus [10]): inactive
